These results are taken from ChEMBL document CHEMBL5236609, “Optimization of 1,2,4-Triazole-3-thiones toward Broad-Spectrum Metallo-β-lactamase Inhibitors Showing Potent Synergistic Activity on VIM- and NDM-1-Producing Clinical Isolates” (J Med Chem, 2022).

The structures appear in SMILES notation. Bounds are passed on as bounds.

The subject of one series is Escherichia coli. Put plainly: Antimicrobial activity against blaNDM-1-producing multidrug-resistant Escherichia coli SI-004 clinical isolate assessed as meropenem MIC at 32 ug/ml by broth microdilution method (reference value: 64 ug/ml).
Series [1] has as its system Klebsiella pneumoniae. Put plainly: Antimicrobial activity against blaVIM-1-producing multidrug-resistant Klebsiella pneumoniae K47-25 clinical isolate assessed as meropenem MIC at 32 ug/ml by broth microdilution method (reference value: […] ug/ml). The format is functional. Particulars: dose 32 µg/ml. The method in brief:
(§1)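 Inoculum was 5×10^4 CFU/well. Each inhibitor was present at a fixed 32 μg/mL, and MICs were also taken without inhibitor.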

Series [2] in a line: Metabolic stability in CD-1 mouse microsomes assessed as compound remaining after 40 mins LC-MS/MS analysis. The format is ADME, Microsome. Particulars: read-out: Activity. The method in brief:
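Mouse liver microsomes, mixed gender, at 37 °C for 40 min; propranolol control. Reports t1/2, intrinsic clearance and % intact compound remaining at 40 min.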

A short description of series [3]: Solubility in PBS pH 7.4 after 24 hrs by LC-MS/MS analysis. The format is physicochemical. The method in brief: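 Solubility in 10 mM PBS, pH 7.4.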
The nature of series [4]: Plasma protein binding in CD-1 mouse plasma measured after 4 hrs by LC-MS/MS analysis. The format is ADME, cell-free. The conditions noted are these: read-out: PPB (converted). The method in brief:
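Binding to mouse plasma proteins (mixed gender) measured; diclofenac as control.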

The next series has as its system Pseudomonas aeruginosa. Put plainly: Antimicrobial activity against blaVIM-2-producing multidrug-resistant Pseudomonas aeruginosa VA-182/00 clinical isolate assessed as meropenem MIC at 32 ug/ml by broth microdilution method (reference value: 128 ug/ml). The format is functional. The conditions noted are these: dose 32 µg/ml. The method in brief:
as §1

Series [5] is described as follows: Inhibition of bacterial VIM-1 (unknown origin) expressed in Escherichia coli EXPRESS BL21(DE3) assessed as inhibition constant by measuring rate of substrate hydrolysis by UV-visible spectrophotometry. Set-up: species or system Bacteria. The method in brief:
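Reporter-substrate assay with purified MBL (1–70 nM final) in 50 mM HEPES pH 7.5 at 30 °C. […] Inhibitor 0.5–1000 μM final. Ki derived from the v0/vi vs [I] slope assuming competitive inhibition, or from a Dixon plot. Ki given when inhibition >70%, otherwise % inhibition at 100 μM. Triplicate.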

Series [6] relates to Klebsiella pneumoniae. Put plainly: Antimicrobial activity against blaVIM-4-producing multidrug-resistant Klebsiella pneumoniae VA-416/02 clinical isolate assessed as meropenem MIC at 32 ug/ml by broth microdilution method (reference value: […] ug/ml). The format is functional. Particulars: dose 32 µg/ml. The method in brief:
as §1

The nature of series [7]: Cytotoxicity against human HeLa cells assessed as LDH release incubated for 24 hrs by membrane integrity assay. The format is toxicity, cell-based. The method in brief: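 HeLa cells (20,000/well) exposed to compound up to 250 μM for 24 h at 37 °C, 5% CO2 in DMEM with 10% FBS, 4.5 mg/mL glucose and 2 mM L-glutamine. LDH release expressed as % of Triton X-100 maximum lysis; IC50 is the concentration giving 50% cytotoxicity.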

The target in another series is T1, Aminopeptidase N (Sus scrofa, UniProt P15145).
T1 sequence (P15145 whole entry): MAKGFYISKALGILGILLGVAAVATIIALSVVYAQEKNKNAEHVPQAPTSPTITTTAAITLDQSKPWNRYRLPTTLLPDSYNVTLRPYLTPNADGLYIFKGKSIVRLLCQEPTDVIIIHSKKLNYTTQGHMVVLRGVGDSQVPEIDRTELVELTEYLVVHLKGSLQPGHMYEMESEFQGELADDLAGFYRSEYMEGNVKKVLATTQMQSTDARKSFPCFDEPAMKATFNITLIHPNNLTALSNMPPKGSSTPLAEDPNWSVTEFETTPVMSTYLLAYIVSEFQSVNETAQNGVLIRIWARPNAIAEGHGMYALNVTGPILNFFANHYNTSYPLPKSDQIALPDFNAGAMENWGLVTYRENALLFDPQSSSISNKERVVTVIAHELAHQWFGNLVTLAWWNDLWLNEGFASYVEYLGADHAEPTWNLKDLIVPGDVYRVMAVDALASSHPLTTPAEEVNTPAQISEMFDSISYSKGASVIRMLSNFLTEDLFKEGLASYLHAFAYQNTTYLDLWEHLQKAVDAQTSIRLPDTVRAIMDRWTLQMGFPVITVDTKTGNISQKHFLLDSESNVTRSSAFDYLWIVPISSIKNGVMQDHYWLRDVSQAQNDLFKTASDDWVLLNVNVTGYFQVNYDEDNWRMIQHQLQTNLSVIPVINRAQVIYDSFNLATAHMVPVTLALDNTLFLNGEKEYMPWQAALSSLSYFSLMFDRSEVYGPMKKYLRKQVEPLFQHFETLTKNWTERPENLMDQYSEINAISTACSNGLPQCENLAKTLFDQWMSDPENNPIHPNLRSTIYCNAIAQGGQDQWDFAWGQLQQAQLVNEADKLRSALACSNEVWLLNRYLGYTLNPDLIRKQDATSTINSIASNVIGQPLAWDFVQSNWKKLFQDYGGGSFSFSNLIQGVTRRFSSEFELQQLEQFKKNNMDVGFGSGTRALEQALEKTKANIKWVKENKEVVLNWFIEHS
Put plainly: Inhibition of porcine APN using fluorogenic substrate H-Leu-AMC measured for 1 hr.

For `O=C(O)[C@H](CCCn1c(-c2ccccc2)n[nH]c1=S)N(Cc1ccccn1)Cc1ccccn1`, the MIC stood at 0.06 µg/mL in the series with Escherichia coli, 0.06 µg/mL in the series on Klebsiella pneumoniae [1], 16 µg/mL in the series on Pseudomonas aeruginosa and 0.03 µg/mL with Klebsiella pneumoniae [6]. Also, the remaining at 40 min in series [2] amounted to 80.5%. Also, the solubility at 24 h in [3] is ≥ 200 µM. In addition, the fraction unbound at 4 h in series [4] is 0.313. For the same compound, in [5], the Ki was 1.7 µM.
`Cc1[nH]cnc1CN(Cc1c[nH]cn1)[C@@H](CCCn1c(-c2ccccc2)n[nH]c1=S)C(=O)O`: the minimal inhibitory concentration (MIC) in the series with Escherichia coli was 0.06 µg/mL; in the series with Klebsiella pneumoniae [1], 0.06 µg/mL; in the series on Pseudomonas aeruginosa, 8 µg/mL; in the series with Klebsiella pneumoniae [6], 0.03 µg/mL. Moreover, the CC50 at 24 h in [7] was found to be 105 µM. For the same compound, in [2], the remaining at 40 min came out at 98.1%. The solubility at 24 h in series [3] was ≥ 200 µM. Moreover, the fraction unbound at 4 h in series [4] is 0.377. In addition, in series [5], the Ki stood at 0.38 µM.
In the case of `O=C(O)[C@H](CCn1c(-c2ccccc2)n[nH]c1=S)N(Cc1c[nH]cn1)Cc1c[nH]cn1`, the minimum inhibitory concentration (MIC) in the series on Escherichia coli is 0.06 µg/mL; in the series on Klebsiella pneumoniae [1] it was 0.06 µg/mL; in the series with Pseudomonas aeruginosa it was 8 µg/mL; in the series with Klebsiella pneumoniae [6] it was 0.03 µg/mL. The 50% inhibitory concentration (IC50) against Aminopeptidase N came out at 27 µM. In addition, the cytotoxic concentration (CC50) at 24 h in series [7] was > 250 µM. Also, the remaining at 40 min in series [2] came out at 91.2%. The solubility at 24 h in series [3] is ≥ 200 µM. For the same compound, in [4], the fraction unbound at 4 h is 0.45. For the same compound, the Ki in series [5] is 0.39 µM.
Consider `O=C(O)[C@H](CCCn1c(-c2ccc3ccccc3c2)n[nH]c1=S)N(Cc1c[nH]cn1)Cc1c[nH]cn1`, for which the MIC came to 0.06 µg/mL in the series on Escherichia coli, 0.03 µg/mL in the series with Klebsiella pneumoniae [1], 8 µg/mL in the series with Pseudomonas aeruginosa and 0.03 µg/mL in the series with Klebsiella pneumoniae [6]. Moreover, the concentration for half-maximal inhibition (IC50) at Aminopeptidase N is 16 µM. Further, the solubility at 24 h in series [3] is ≥ 200 µM. Also, the fraction unbound at 4 h in series [4] is 0.048. The Ki in series [5] was 0.52 µM.
With `O=C(O)[C@H](CCCn1c(-c2ccccc2)n[nH]c1=S)N(Cc1c[nH]cn1)Cc1c[nH]cn1`, the MIC was determined as 0.06 µg/mL with Escherichia coli, 0.03 µg/mL in the series with Klebsiella pneumoniae [1], 8 µg/mL in the series with Pseudomonas aeruginosa and 0.03 µg/mL in the series with Klebsiella pneumoniae [6]. On Aminopeptidase N, this compound registered a 50% inhibitory concentration (IC50) of 30 µM. The CC50 at 24 h in [7] was > 250 µM. Besides, in series [3], the solubility at 24 h was ≥ 200 µM. In addition, in [4], the fraction unbound at 4 h was 0.324. Moreover, the Ki in series [5] turned out to be 0.15 µM.
